A short description of assay [1]: Inhibition of AMPKalpha at 10 uM by HTRF assay relative to control. In a few lines: (§1)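 HTRF kinase assay, one panel of kinases. Inhibitor stock 50 µM in 100% DMSO; tested at 10 µM. ATP and substrate at final levels near Km. Final buffer: 50 mM Hepes/NaOH pH 7.4, 40 µM Na3VO4, 0.005% Tween-20, 1 mM DTT, MnCl2 or MgCl2 at kinase-dependent levels. Started by adding ATP/substrate. Reaction run at room temperature, time varied by kinase. Detection mix in 50 mM Hepes pH 7.4, 0.1% BSA, 150 mM KF, incubated ≥1 h at room temperature. Activity expressed as % of uninhibited control; n=2.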
(Time-resolved FRET reads energy transfer from a long-lived donor to a nearby acceptor.)

The target in assay [2] is Ribosomal protein S6 kinase alpha-3 (Homo sapiens) (UniProt P51812). Put plainly: Inhibition of RSK2 at 10 uM by HTRF assay relative to control. In a few lines:
as §1

Assay [3] deals with T1, Inhibitor of nuclear factor kappa-B kinase subunit beta (Homo sapiens) (UniProt O14920).
T1 sequence (whole entry): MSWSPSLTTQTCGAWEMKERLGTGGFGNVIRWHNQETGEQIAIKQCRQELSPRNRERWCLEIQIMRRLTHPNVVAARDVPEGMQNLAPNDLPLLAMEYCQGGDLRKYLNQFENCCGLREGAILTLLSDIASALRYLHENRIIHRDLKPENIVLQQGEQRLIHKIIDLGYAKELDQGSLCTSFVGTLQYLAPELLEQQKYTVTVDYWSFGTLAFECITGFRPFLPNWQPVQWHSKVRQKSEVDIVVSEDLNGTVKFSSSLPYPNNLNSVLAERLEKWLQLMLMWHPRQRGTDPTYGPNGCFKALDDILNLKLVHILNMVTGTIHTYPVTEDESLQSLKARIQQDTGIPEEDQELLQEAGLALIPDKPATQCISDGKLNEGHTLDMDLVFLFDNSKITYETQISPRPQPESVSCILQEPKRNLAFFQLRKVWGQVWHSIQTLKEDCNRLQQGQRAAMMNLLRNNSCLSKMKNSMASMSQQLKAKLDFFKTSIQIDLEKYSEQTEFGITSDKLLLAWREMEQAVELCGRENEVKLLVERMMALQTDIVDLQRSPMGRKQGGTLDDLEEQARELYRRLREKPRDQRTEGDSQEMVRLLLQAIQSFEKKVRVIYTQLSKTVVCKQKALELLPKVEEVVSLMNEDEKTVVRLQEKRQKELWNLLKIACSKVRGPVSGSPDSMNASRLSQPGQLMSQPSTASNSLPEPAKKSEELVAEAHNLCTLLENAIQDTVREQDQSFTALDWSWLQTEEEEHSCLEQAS
Put plainly: Inhibition of IKK-beta at 10 uM by HTRF assay relative to control. The gist of the method: as §1

Assay [4] deals with Fibroblast growth factor receptor 1 (Homo sapiens) (UniProt P11362). Nature of the assay: Inhibition of FGFR1 at 10 uM by HTRF assay relative to control. The gist of the method: as §1
Assay [5] deals with T2, Serine/threonine-protein kinase Chk1 (Homo sapiens) (UniProt O14757).
T2 sequence (whole entry): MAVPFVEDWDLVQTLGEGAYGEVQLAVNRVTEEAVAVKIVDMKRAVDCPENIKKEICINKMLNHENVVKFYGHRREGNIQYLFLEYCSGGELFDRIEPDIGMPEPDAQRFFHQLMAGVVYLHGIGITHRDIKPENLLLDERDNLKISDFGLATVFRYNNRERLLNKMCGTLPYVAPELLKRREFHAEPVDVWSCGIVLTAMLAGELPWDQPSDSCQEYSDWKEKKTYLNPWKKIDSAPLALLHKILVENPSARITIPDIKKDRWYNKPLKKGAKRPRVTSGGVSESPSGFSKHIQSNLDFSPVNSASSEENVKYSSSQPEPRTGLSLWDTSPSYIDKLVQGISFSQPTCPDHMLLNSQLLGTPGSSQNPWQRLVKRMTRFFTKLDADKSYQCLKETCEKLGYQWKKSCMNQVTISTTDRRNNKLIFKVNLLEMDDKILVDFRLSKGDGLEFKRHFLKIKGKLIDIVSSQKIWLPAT
Nature of the assay: Inhibition of CHK1 at 10 uM by HTRF assay relative to control. The gist of the method: as §1

Assay [6] has as its target Serine/threonine-protein kinase Chk2 (Homo sapiens) (UniProt O96017). Nature of the assay: Inhibition of CHK2 at 10 uM by HTRF assay relative to control. The gist of the method: as §1
Assay [7] concerns the target Ribosomal protein S6 kinase beta-1 (Homo sapiens) (UniProt P23443). Put plainly: Inhibition of p70S6K at 10 uM by HTRF assay relative to control. In a few lines: as §1
For assay [8], the target named is Tyrosine-protein kinase Lck (Homo sapiens) (UniProt P06239). Put plainly: Inhibition of Lck at 10 uM by HTRF assay relative to control. In a few lines: as §1
In assay [9] the target is Tyrosine-protein kinase Fes/Fps (Homo sapiens) (UniProt P07332). Put plainly: Inhibition of FES at 10 uM by HTRF assay relative to control. In a few lines: as §1
Assay [10] concerns the target Protein kinase C alpha type (Homo sapiens) (UniProt P17252). Nature of the assay: Inhibition of PKCalpha at 10 uM by HTRF assay relative to control. The gist of the method:
as §1

Assay [11] addresses Platelet-derived growth factor receptor beta (Homo sapiens) (UniProt P09619). Put plainly: Inhibition of PDGFRbeta at 10 uM by HTRF assay relative to control. In a few lines:
as §1

For assay [12], the target named is MAP kinase-activated protein kinase 2 (Homo sapiens) (UniProt P49137). Nature of the assay: Inhibition of MAPKAPK2 at 10 uM by HTRF assay relative to control. In a few lines: as §1
Assay [13] has as its target Rho-associated protein kinase 2 (Homo sapiens) (UniProt O75116). Nature of the assay: Inhibition of ROCK2 at 10 uM by HTRF assay relative to control. The gist of the method: as §1
Assay [14] has as its target High affinity nerve growth factor receptor (Homo sapiens) (UniProt P04629). Put plainly: Inhibition of TrkA at 10 uM by HTRF assay relative to control. The gist of the method: as §1
For assay [15], the target named is 3-phosphoinositide-dependent protein kinase 1 (Homo sapiens) (UniProt O15530). Nature of the assay: Inhibition of PDK1 at 10 uM by HTRF assay relative to control.
For assay [16], the target named is Calcium/calmodulin-dependent protein kinase type II subunit alpha (Homo sapiens) (UniProt Q9UQM7). Put plainly: Inhibition of CaMK2alpha at 10 uM by HTRF assay relative to control. In a few lines:
as §1

Assay [17] concerns the target Insulin-like growth factor 1 receptor (Homo sapiens) (UniProt P08069). Put plainly: Inhibition of IGF1R at 10 uM by HTRF assay relative to control. In a few lines:
as §1

Assay [18] has as its target Mitogen-activated protein kinase 8 (Homo sapiens) (UniProt P45983). Put plainly: Inhibition of JNK1 at 10 uM by HTRF assay relative to control. The gist of the method: as §1
Assay [19] concerns the target Cyclin-dependent kinase 1 (Homo sapiens) (UniProt P06493). Put plainly: Inhibition of CDK1 at 10 uM by HTRF assay relative to control. In a few lines: as §1
Assay [20] addresses Protein kinase C gamma type (Homo sapiens) (UniProt P05129). Nature of the assay: Inhibition of PKCgamma at 10 uM by HTRF assay relative to control. In a few lines:
as §1

Calcium/calmodulin-dependent protein kinase type II subunit alpha (Homo sapiens), sequence (Q9UQM7 whole entry): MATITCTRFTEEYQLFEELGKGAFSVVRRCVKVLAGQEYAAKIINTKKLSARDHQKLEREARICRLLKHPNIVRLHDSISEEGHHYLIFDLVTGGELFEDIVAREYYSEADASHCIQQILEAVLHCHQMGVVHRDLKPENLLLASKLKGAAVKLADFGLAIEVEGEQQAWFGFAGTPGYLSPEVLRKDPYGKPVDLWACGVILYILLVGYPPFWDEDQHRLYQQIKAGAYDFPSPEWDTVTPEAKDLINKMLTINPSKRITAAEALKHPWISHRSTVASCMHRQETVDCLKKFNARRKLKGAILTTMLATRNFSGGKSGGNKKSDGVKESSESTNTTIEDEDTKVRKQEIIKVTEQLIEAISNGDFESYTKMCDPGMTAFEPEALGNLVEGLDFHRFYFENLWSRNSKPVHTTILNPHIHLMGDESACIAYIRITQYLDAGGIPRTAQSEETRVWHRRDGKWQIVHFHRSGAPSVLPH
Rho-associated protein kinase 2 (Homo sapiens), sequence (O75116 whole entry, looked up): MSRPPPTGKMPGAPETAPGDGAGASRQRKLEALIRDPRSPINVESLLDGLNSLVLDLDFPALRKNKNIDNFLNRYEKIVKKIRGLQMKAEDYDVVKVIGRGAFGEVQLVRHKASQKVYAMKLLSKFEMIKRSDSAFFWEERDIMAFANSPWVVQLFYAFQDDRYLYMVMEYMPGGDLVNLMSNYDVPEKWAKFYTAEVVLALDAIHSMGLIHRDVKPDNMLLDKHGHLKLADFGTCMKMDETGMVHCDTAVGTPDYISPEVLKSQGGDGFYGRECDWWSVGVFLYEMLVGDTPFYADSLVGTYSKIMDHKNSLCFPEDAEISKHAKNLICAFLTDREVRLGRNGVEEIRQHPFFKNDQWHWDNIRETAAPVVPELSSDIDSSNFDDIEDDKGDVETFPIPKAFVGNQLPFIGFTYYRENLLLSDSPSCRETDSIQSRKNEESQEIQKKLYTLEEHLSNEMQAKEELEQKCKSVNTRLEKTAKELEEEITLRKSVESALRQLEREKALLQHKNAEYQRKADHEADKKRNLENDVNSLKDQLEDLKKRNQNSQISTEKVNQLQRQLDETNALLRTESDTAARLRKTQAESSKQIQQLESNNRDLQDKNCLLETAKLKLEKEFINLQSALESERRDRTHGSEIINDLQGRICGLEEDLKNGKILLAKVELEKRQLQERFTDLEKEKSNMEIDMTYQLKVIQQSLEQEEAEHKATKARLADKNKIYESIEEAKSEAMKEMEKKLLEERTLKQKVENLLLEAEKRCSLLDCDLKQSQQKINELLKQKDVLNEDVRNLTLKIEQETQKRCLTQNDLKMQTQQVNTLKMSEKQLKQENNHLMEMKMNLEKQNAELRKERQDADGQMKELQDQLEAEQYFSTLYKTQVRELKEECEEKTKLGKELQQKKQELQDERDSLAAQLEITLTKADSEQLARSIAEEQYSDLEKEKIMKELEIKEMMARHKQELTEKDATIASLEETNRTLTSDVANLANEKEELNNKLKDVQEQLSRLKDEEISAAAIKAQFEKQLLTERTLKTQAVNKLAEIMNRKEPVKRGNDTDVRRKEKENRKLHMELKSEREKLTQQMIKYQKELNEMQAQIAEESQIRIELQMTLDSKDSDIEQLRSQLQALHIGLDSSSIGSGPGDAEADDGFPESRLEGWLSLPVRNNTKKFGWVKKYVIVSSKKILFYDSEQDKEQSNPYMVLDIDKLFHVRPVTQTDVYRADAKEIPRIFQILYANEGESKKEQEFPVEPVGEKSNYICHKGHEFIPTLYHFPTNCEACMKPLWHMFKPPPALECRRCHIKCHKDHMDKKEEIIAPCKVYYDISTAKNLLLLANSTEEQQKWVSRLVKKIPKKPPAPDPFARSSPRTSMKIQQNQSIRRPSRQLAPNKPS
Ribosomal protein S6 kinase beta-1 (Homo sapiens), sequence (P23443 whole entry, looked up): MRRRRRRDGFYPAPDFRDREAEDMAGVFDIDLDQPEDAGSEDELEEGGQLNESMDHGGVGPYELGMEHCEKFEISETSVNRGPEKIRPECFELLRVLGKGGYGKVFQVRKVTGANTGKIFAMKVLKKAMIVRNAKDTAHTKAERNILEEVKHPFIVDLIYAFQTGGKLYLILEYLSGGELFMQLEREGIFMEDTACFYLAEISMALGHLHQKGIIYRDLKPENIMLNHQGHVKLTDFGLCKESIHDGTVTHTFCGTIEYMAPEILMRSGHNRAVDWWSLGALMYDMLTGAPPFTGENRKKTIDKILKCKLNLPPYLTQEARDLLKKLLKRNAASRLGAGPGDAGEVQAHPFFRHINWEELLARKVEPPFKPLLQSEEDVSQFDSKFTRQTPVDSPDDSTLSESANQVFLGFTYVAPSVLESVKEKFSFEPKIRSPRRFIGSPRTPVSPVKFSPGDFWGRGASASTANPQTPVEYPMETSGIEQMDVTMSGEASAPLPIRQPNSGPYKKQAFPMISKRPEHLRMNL
Platelet-derived growth factor receptor beta (Homo sapiens), sequence (P09619 whole entry): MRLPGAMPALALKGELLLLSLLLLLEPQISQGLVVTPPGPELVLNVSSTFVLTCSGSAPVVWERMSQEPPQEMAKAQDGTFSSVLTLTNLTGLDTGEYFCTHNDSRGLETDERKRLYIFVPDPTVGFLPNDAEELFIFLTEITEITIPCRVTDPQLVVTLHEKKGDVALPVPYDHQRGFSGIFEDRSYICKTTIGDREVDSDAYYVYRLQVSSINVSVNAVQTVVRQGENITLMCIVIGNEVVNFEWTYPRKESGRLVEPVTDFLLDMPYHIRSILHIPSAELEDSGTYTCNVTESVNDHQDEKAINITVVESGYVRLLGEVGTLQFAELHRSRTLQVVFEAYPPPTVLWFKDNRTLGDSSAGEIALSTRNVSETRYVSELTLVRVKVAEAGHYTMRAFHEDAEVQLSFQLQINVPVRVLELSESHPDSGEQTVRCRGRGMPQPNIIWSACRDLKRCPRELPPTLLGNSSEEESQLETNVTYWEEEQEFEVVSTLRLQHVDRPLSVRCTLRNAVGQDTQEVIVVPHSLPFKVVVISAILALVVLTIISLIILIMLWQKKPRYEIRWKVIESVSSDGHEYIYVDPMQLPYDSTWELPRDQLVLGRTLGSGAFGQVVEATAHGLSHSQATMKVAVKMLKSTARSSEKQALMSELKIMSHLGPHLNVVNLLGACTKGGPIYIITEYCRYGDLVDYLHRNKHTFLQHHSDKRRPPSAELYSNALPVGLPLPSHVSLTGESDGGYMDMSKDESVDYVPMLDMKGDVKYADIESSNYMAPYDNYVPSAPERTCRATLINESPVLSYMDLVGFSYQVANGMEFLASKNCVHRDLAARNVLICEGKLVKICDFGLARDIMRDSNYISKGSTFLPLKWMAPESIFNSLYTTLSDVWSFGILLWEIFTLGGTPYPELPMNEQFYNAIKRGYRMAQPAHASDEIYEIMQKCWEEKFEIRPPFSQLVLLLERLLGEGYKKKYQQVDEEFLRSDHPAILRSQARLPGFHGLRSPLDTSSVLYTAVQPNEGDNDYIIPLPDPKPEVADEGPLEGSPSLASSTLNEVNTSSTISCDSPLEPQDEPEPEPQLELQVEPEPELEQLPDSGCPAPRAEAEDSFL
High affinity nerve growth factor receptor (Homo sapiens), sequence (P04629 33-796 limits assumed): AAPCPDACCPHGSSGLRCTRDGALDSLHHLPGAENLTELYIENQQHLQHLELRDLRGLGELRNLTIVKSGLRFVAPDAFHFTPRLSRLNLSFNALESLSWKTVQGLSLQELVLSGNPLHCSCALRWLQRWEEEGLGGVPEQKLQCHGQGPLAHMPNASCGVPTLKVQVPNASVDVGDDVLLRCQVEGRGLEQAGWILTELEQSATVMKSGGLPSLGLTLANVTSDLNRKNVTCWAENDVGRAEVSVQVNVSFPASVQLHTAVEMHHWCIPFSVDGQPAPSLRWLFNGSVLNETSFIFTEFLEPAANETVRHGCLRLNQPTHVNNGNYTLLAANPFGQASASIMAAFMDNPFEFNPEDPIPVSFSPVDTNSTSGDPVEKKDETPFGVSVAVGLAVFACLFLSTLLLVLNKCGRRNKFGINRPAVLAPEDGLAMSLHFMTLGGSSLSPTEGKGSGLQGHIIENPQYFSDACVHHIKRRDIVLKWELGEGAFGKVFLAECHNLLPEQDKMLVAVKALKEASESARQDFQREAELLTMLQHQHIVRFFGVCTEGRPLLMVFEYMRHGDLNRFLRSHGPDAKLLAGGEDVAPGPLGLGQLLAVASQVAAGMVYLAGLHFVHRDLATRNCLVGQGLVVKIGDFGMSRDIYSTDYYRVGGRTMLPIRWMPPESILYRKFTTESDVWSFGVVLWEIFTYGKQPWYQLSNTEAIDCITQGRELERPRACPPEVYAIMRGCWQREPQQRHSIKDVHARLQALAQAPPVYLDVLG

A word on the inhibition: it is the relative decrease from the control value, in per cent. As to `Cc1cccc(N(C)c2cc(Nc3cccc(C(=O)NCc4ccc(N(C)C)cc4)c3)ncn2)c1`, the inhibition was found to be 0% in [1]; 0% in assay [2]; 3% in assay [3]; 3% in assay [4]; 1% in [5]; 0% in assay [6]. For the same molecule, the inhibition in [7] came to 3%; in [8] it was 0%; in assay [9], 4%; in [10], 0%; in assay [11], 13%; in assay [12] it was 0%. In addition, the inhibition in assay [13] was found to be 0%; in assay [14] it was 8%; in [15], 0%; in assay [16] it was 0%; in assay [17] it was 0%; in assay [18] it was 0%. The inhibition came out at 0% in assay [19] and 10% in [20].
With `COc1cccc(Nc2cc(Nc3cccc(C(=O)N(C)CCc4ccccn4)c3)nc(N)n2)c1`, the inhibition came out at 13% in assay [1]; 0% in [2]; 6% in assay [3]; 7% in assay [4]; 9% in assay [5]; 4% in assay [6]. Further, the inhibition in [7] was 8%; in assay [8], 0%; in [9] it was 7%; in assay [10] it was 0%; in assay [11] it was 3%; in assay [12] it was 0%. Also, the inhibition worked out at 2% in assay [13]; 9% in assay [14]; 4% in assay [15]; 0% in assay [16]; 0% in [17]; 19% in assay [18]. For the same molecule, the results for the inhibition in assay [19] and in [20] were 0% and 1%, respectively.
As to `Cc1cccc(N(C)c2cc(Nc3cccc(C(=O)N(CC(C)C)CC(C)C)c3)ncn2)c1`, the inhibition in [1], in [2], in assay [3], in assay [4], in assay [5] and in assay [6] was 0% in each case. Also, the inhibition in [7] stood at 11%; in [8] it was 0%; in [9], 7%; in [10], 0%; in assay [11] it was 9%; in [12], 0%. The inhibition in assay [13] amounted to 0%; in assay [14], 9%; in [15] it was 0%; in [16], 0%; in [17] it was 0%; in [18], 0%. Besides, the inhibition in assay [19] worked out at 0%; in assay [20], 3%.
As for `CN(C)CC(C)(C)CNC(=O)c1cccc(Nc2nccc(Nc3ccc4ncsc4c3)n2)c1`, the inhibition in assay [1] was found to be 72%; in assay [2] it was 17%; in assay [3], 52%; in assay [4], 86%; in [5], 7%; in [6] it was 27%. In addition, the inhibition in assay [7] was 18%; in assay [8], 100%; in assay [9], 97%; in [10], 0%; in [11] it was 99%; in [12], 0%. Moreover, the inhibition in assay [13] came to 29%; in assay [14], 75%; in assay [15] it was 0%; in assay [16] it was 34%; in [17], 95%; in assay [18], 97%. Further, the figures for the inhibition in assay [19] and in assay [20] were 5% and 79%, respectively.
`CN(C)CC(C)(C)CNC(=O)[C@@H]1CCCN1c1nccc(Nc2ccccc2)n1`: the inhibition in [1] was found to be 10%; in [2], 0%; in [3], 5%; in assay [4] it was 4%; in assay [5], 6%; in assay [6], 0%. Moreover, the inhibition in [7] is 13%; in [8] it was 0%; in assay [9], 20%; in assay [10] it was 0%; in assay [11], 5%; in [12], 4%. Besides, the inhibition in assay [13] turned out to be 0%; in [14], 6%; in assay [15], 10%; in assay [16] it was 0%; in [17], 0%; in assay [18], 0%. The inhibition in [19] was 0%; in assay [20], 2%.
With `COC(=O)C(CO)NC(=O)[C@@H]1CCCN1c1nccc(Oc2cccc(C)c2)n1` (stereo not given in full), the inhibition in assay [1] worked out at 0%; in assay [2], 0%; in assay [3], 1%; in assay [4] it was 0%; in assay [5], 1%; in assay [6], 3%. Further, the inhibition in assay [7] turned out to be 5%; in [8], 0%; in assay [9], 0%; in assay [10], 0%; in assay [11] it was 0%; in assay [12], 1%. Also, the inhibition in assay [13] turned out to be 0%; in [14], 4%; in assay [15], 0%; in [16], 0%; in assay [17], 0%; in [18] it was 5%. For the same molecule, the inhibition in [19] is 0%; in assay [20], 4%.
For `O=C(c1nc(SCc2ccc(Cl)cc2)n2ccccc12)N1CCN(c2cc(Nc3cccc(Br)c3)ncn2)CC1`, the inhibition in assay [1] was 5%; in [2] it was 0%; in assay [3], 1%; in [4], 14%; in assay [5], 5%; in [6], 6%. The inhibition was 6% in assay [7]; 0% in assay [8]; 0% in [9]; 0% in assay [10]; 10% in assay [11]; 2% in assay [12]. In addition, the inhibition in assay [13] is 0%; in assay [14] it was 5%; in assay [15] it was 0%; in assay [16], 0%; in [17] it was 0%; in assay [18] it was 7%. The values for the inhibition in [19] and in assay [20] were 8% and 4%, respectively.
In the case of `Cc1ccc(CN2CCN(c3nccc(C(C#N)c4ccccn4)n3)CC2)cc1` (stereo not given), the inhibition was 7% in assay [1]; 0% in [2]; 7% in [3]; 5% in [4]; 8% in [5]; 0% in [6]. For the same molecule, the inhibition in assay [7] is 11%; in assay [8], 0%; in assay [9], 3%; in assay [10], 0%; in assay [11], 14%; in assay [12] it was 0%. Also, the inhibition in assay [13] was found to be 0%; in [14] it was 5%; in assay [15] it was 1%; in assay [16], 0%; in assay [17], 0%; in [18], 2%. For the same molecule, the figures for the inhibition in [19] and in assay [20] were 0% and 4%, respectively.

(Values after ChEMBL document CHEMBL1150387, “Development and experimental validation of a docking strategy for the generation of kinase-targeted libraries” (J Med Chem, 2008).)
